# Active and inactive are the calls of the source. No cut-off for these calls is given here.
# Key:
# Rattus norvegicus [1] = test: Neurotoxicity in pilocarpine-induced status epilepticus Sprague-Dawley albino rat model assessed as minimal motor impairment at 30 mg/kg, ip after 1 hr by rotarod test; format: toxicity, organism-based; design: dose 30 mg/kg, route intraperitoneal; conditions: in vivo
# Summary of the method: (§1)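 Rat pilocarpine status epilepticus model: test carbamate given at 0 or 30 min after the first observed Racine stage 3 motor seizure, which marks SE onset. Neurotoxicity was scored within the same model.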
# Rattus norvegicus [2] = test: Neurotoxicity in pilocarpine-induced status epilepticus Sprague-Dawley albino rat model assessed as minimal motor impairment at 300 mg/kg, ip after 0.5 hrs by rotarod test; format: toxicity, organism-based; design: dose 300 mg/kg, route intraperitoneal; conditions: in vivo; summary of the method: as §1
# Rattus norvegicus [3] = test: Neurotoxicity in pilocarpine-induced status epilepticus Sprague-Dawley albino rat model assessed as minimal motor impairment at 100 mg/kg, ip after 0.5 hrs by rotarod test; format: toxicity, organism-based; design: dose 100 mg/kg, route intraperitoneal; conditions: in vivo
# Mus musculus [4] = test: Neurotoxicity in albino CF1 mouse assessed as minimal motor impairment at 300 mg/kg, ip after 0.5 hrs by rotarod test; format: toxicity, organism-based; design: dose 300 mg/kg, route intraperitoneal; conditions: in vivo
# Summary of the method: (§2)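 Mice dosed ip at 30, 100 or 300 mg/kg, then tested 0.5 h and 4 h after administration in the MES or scMet test. Protection was recorded as animals protected over animals tested. Neurotoxicity was recorded as motor impairment or sedation, as animals affected over animals tested.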
# Mus musculus [5] = test: Neurotoxicity in albino CF1 mouse assessed as minimal motor impairment at 30 mg/kg, ip after 4 hrs by rotarod test; format: toxicity, organism-based; design: dose 30 mg/kg, route intraperitoneal; conditions: in vivo; summary of the method: as §2
# Mus musculus [6] = test: Anticonvulsant activity in albino CF1 mouse assessed as protection against subcutaneous metrazol-induced seizures at 30 mg/kg, ip after 0.5 hrs; format: functional, organism-based; design: dose 30 mg/kg; summary of the method: as §2
# Rattus norvegicus [7] = test: Anticonvulsant activity in Sprague-Dawley albino rat assessed as protection against maximal electroshock-induced seizures at 30 mg/kg, po after 30 mins; format: functional, organism-based; design: dose 30 mg/kg
# Summary of the method: (§3)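 Rats dosed orally. Anti-MES protection was scored as animals protected over animals tested at each time after dosing. Neurotoxicity was scored as motor impairment or sedation, as animals affected over animals tested.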
# Rattus norvegicus [8] = test: Neurotoxicity in pilocarpine-induced status epilepticus Sprague-Dawley albino rat model assessed as minimal motor impairment at 100 mg/kg, ip after 2 hrs by rotarod test; format: toxicity, organism-based; design: dose 100 mg/kg, route intraperitoneal; conditions: in vivo
# Mus musculus [9] = test: Anticonvulsant activity in albino CF1 mouse assessed as protection against maximal electroshock-induced seizures at 300 mg/kg, ip after 0.5 hrs; format: functional, organism-based; design: dose 300 mg/kg; summary of the method: as §2
# Rattus norvegicus [10] = test: Neurotoxicity in pilocarpine-induced status epilepticus Sprague-Dawley albino rat model assessed as minimal motor impairment at 30 mg/kg, ip after 0.25 hr by rotarod test; format: toxicity, organism-based; design: dose 30 mg/kg, route intraperitoneal; conditions: in vivo; summary of the method: as §1
# Rattus norvegicus [11] = test: Neurotoxicity in Sprague-Dawley albino rat assessed as minimal motor impairment at 30 mg/kg, po by rotarod test; format: toxicity, organism-based; design: dose 30 mg/kg, route oral; conditions: in vivo; summary of the method: as §3
# Mus musculus [12] = test: Anticonvulsant activity in albino CF1 mouse assessed as protection against subcutaneous metrazol-induced seizures at 100 mg/kg, ip after 4 hrs; format: functional, organism-based; design: dose 100 mg/kg; summary of the method: as §2
# Mus musculus [13] = test: Anticonvulsant activity in albino CF1 mouse assessed as protection against maximal electroshock-induced seizures at 100 mg/kg, ip after 0.5 hrs; format: functional, organism-based; design: dose 100 mg/kg; summary of the method: as §2
# Mus musculus [14] = test: Neurotoxicity in albino CF1 mouse assessed as minimal motor impairment at 100 mg/kg, ip after 0.5 hrs by rotarod test; format: toxicity, organism-based; design: dose 100 mg/kg, route intraperitoneal; conditions: in vivo; summary of the method: as §2
# Mus musculus [15] = test: Anticonvulsant activity in albino CF1 mouse assessed as protection against subcutaneous metrazol-induced seizures at 30 mg/kg, ip after 4 hrs; format: functional, organism-based; design: dose 30 mg/kg; summary of the method: as §2
# Rattus norvegicus [16] = test: Neurotoxicity in pilocarpine-induced status epilepticus Sprague-Dawley albino rat model assessed as minimal motor impairment at 30 mg/kg, ip after 2 hrs by rotarod test; format: toxicity, organism-based; design: dose 30 mg/kg, route intraperitoneal; conditions: in vivo; summary of the method: as §1
# Mus musculus [17] = test: Anticonvulsant activity in albino CF1 mouse assessed as protection against maximal electroshock-induced seizures at 300 mg/kg, ip after 4 hrs; format: functional, organism-based; design: dose 300 mg/kg; summary of the method: as §2
# Rattus norvegicus [18] = test: Neurotoxicity in pilocarpine-induced status epilepticus Sprague-Dawley albino rat model assessed as minimal motor impairment at 30 mg/kg, ip after 4 hrs by rotarod test; format: toxicity, organism-based; design: dose 30 mg/kg, route intraperitoneal; conditions: in vivo; summary of the method: as §1
# Mus musculus [19] = test: Neurotoxicity in albino CF1 mouse assessed as minimal motor impairment at 100 mg/kg, ip after 4 hrs by rotarod test; format: toxicity, organism-based; design: dose 100 mg/kg, route intraperitoneal; conditions: in vivo; summary of the method: as §2
# Rattus norvegicus [20] = test: Anticonvulsant activity in Sprague-Dawley albino rat assessed as protection against maximal electroshock-induced seizures at 30 mg/kg, po after 15 mins; format: functional, organism-based; design: dose 30 mg/kg; summary of the method: as §3
# Mus musculus [21] = test: Anticonvulsant activity in albino CF1 mouse assessed as protection against maximal electroshock-induced seizures at 30 mg/kg, ip after 0.5 hrs; format: functional, organism-based; design: dose 30 mg/kg; summary of the method: as §2
# Rattus norvegicus [22] = test: Neurotoxicity in pilocarpine-induced status epilepticus Sprague-Dawley albino rat model assessed as minimal motor impairment at 100 mg/kg, ip after 0.25 hr by rotarod test; format: toxicity, organism-based; design: dose 100 mg/kg, route intraperitoneal; conditions: in vivo
# Rattus norvegicus [23] = test: Neurotoxicity in pilocarpine-induced status epilepticus Sprague-Dawley albino rat model assessed as minimal motor impairment at 300 mg/kg, ip after 1 hr by rotarod test; format: toxicity, organism-based; design: dose 300 mg/kg, route intraperitoneal; conditions: in vivo; summary of the method: as §1
# Rattus norvegicus [24] = test: Neurotoxicity in pilocarpine-induced status epilepticus Sprague-Dawley albino rat model assessed as minimal motor impairment at 100 mg/kg, ip after 4 hrs by rotarod test; format: toxicity, organism-based; design: dose 100 mg/kg, route intraperitoneal; conditions: in vivo
# Rattus norvegicus [25] = test: Anticonvulsant activity in Sprague-Dawley albino rat assessed as protection against maximal electroshock-induced seizures at 30 mg/kg, po after 4 hrs; format: functional, organism-based; design: dose 30 mg/kg; summary of the method: as §3
# Mus musculus [26] = test: Neurotoxicity in albino CF1 mouse assessed as minimal motor impairment at 30 mg/kg, ip after 0.5 hrs by rotarod test; format: toxicity, organism-based; design: dose 30 mg/kg, route intraperitoneal; conditions: in vivo; summary of the method: as §2
# Mus musculus [27] = test: Anticonvulsant activity in albino CF1 mouse assessed as protection against subcutaneous metrazol-induced seizures at 300 mg/kg, ip after 0.5 hrs; format: functional, organism-based; design: dose 300 mg/kg; summary of the method: as §2
# Rattus norvegicus [28] = test: Neurotoxicity in pilocarpine-induced status epilepticus Sprague-Dawley albino rat model assessed as minimal motor impairment at 300 mg/kg, ip after 0.25 hr by rotarod test; format: toxicity, organism-based; design: dose 300 mg/kg, route intraperitoneal; conditions: in vivo; summary of the method: as §1
# Mus musculus [29] = test: Anticonvulsant activity in albino CF1 mouse assessed as protection against maximal electroshock-induced seizures at 30 mg/kg, ip after 4 hrs; format: functional, organism-based; design: dose 30 mg/kg; summary of the method: as §2
# Mus musculus [30] = test: Neurotoxicity in albino CF1 mouse assessed as minimal motor impairment at 300 mg/kg, ip after 4 hrs by rotarod test; format: toxicity, organism-based; design: dose 300 mg/kg, route intraperitoneal; conditions: in vivo; summary of the method: as §2
# Rattus norvegicus [31] = test: Neurotoxicity in pilocarpine-induced status epilepticus Sprague-Dawley albino rat model assessed as minimal motor impairment at 300 mg/kg, ip after 4 hrs by rotarod test; format: toxicity, organism-based; design: dose 300 mg/kg, route intraperitoneal; conditions: in vivo; summary of the method: as §1
# Mus musculus [32] = test: Anticonvulsant activity in albino CF1 mouse assessed as protection against maximal electroshock-induced seizures at 100 mg/kg, ip after 4 hrs; format: functional, organism-based; design: dose 100 mg/kg; summary of the method: as §2
# Mus musculus [33] = test: Anticonvulsant activity in albino CF1 mouse assessed as protection against subcutaneous metrazol-induced seizures at 300 mg/kg, ip after 4 hrs; format: functional, organism-based; design: dose 300 mg/kg; summary of the method: as §2
# Rattus norvegicus [34] = test: Neurotoxicity in pilocarpine-induced status epilepticus Sprague-Dawley albino rat model assessed as minimal motor impairment at 30 mg/kg, ip after 0.5 hrs by rotarod test; format: toxicity, organism-based; design: dose 30 mg/kg, route intraperitoneal; conditions: in vivo; summary of the method: as §1
# Mus musculus [35] = test: Anticonvulsant activity in albino CF1 mouse assessed as protection against subcutaneous metrazol-induced seizures at 100 mg/kg, ip after 0.5 hrs; format: functional, organism-based; design: dose 100 mg/kg; summary of the method: as §2
smiles,measurement,setting,value
CCC(COC(N)=O)CC(C)C (racemic),Activity,Rattus norvegicus [1],Non-toxic
same,Activity,Rattus norvegicus [2],Toxic
same,Activity,Rattus norvegicus [3],Toxic
same,Activity,Mus musculus [4],Toxic
same,Activity,Mus musculus [5],Non-toxic
same,Activity,Mus musculus [6],inactive
same,Activity,Rattus norvegicus [7],inactive
same,Activity,Rattus norvegicus [8],Non-toxic
same,Activity,Mus musculus [9],Active
same,Activity,Rattus norvegicus [10],Non-toxic
same,Activity,Rattus norvegicus [11],Non-toxic
same,Activity,Mus musculus [12],inactive
same,Activity,Mus musculus [13],inactive
same,Activity,Mus musculus [14],Non-toxic
same,Activity,Mus musculus [15],inactive
same,Activity,Rattus norvegicus [16],Non-toxic
same,Activity,Mus musculus [17],inactive
same,Activity,Rattus norvegicus [18],Non-toxic
same,Activity,Mus musculus [19],Non-toxic
same,Activity,Rattus norvegicus [20],inactive
same,Activity,Mus musculus [21],inactive
same,Activity,Rattus norvegicus [22],Toxic
same,Activity,Rattus norvegicus [23],Toxic
same,Activity,Rattus norvegicus [24],Non-toxic
same,Activity,Rattus norvegicus [25],inactive
same,Activity,Mus musculus [26],Non-toxic
same,Activity,Mus musculus [27],Active
same,Activity,Rattus norvegicus [28],Toxic
same,Activity,Mus musculus [29],inactive
same,Activity,Mus musculus [30],Non-toxic
same,Activity,Rattus norvegicus [31],Non-toxic
same,Activity,Mus musculus [32],inactive
same,Activity,Mus musculus [33],inactive
same,Activity,Rattus norvegicus [34],Non-toxic
same,Activity,Mus musculus [35],inactive
